ChEMBL document CHEMBL2346664, “Synthesis, characterization and in vitro anticancer evaluation of novel 1,2,4-triazolin-3-one derivatives” (2013)
The source made the active and inactive calls. The rule behind the calls is not given here.

Key:
[1] = system: RXF 393; assay: Growth inhibition of human RXF393 cells assessed as cell growth at 10 '-5 M after 48 hrs by sulforhodamine B assay; format: functional; details: RXF 393, 48 h, read-out: Activity
[2] = system: KM12; assay: Growth inhibition of human KM12 cells assessed as cell growth at 10 '-4 M after 48 hrs by sulforhodamine B assay; format: functional; details: KM12, 48 h, read-out: Activity
[3] = system: UACC-62; assay: Growth inhibition of human UACC62 cells assessed as cell growth at 10 '-6 M after 48 hrs by sulforhodamine B assay; format: functional; details: UACC-62, 48 h, read-out: Activity
[4] = system: HCT-15; assay: Growth inhibition of human HCT15 cells after 48 hrs by sulforhodamine B assay; format: functional; details: HCT-15, 48 h
Method in brief: (§1)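 NCI 60-cell-line five-dose screen. Cells were plated at 5,000–40,000/well by doubling time and grown 24 h at 37 °C, 5% CO2. Time-zero plates were TCA-fixed. Drug from DMSO stock was tested at 0.01, 0.1, 1, 10 and 100 µM final for 48 h continuous exposure. Read-out was SRB at 515 nm. GI50 is the concentration giving 50% reduction in net protein increase versus untreated control.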

[5] = system: SF-268; assay: Growth inhibition of human SF268 cells after 48 hrs by sulforhodamine B assay; format: functional; details: SF-268, 48 h
[6] = Growth inhibition of human Hs 578T cells assessed as cell growth at 10 '-7 M after 48 hrs by sulforhodamine B assay; format: functional; details: read-out: Activity
[7] = system: MCF7; assay: Growth inhibition of human MCF7 cells assessed as growth inhibition at 10 uM after 48 hrs by sulforhodamine B assay; format: functional; details: MCF7, 48 h, read-out: GI
[8] = system: OVCAR-8; assay: Growth inhibition of human OVCAR8 cells assessed as cell growth at 10 '-6 M after 48 hrs by sulforhodamine B assay; format: functional; details: OVCAR-8, 48 h, read-out: Activity
[9] = system: OVCAR-5; assay: Growth inhibition of human OVCAR5 cells assessed as cell growth at 10 '-7 M after 48 hrs by sulforhodamine B assay; format: functional; details: OVCAR-5, 48 h, read-out: Activity
[10] = system: SK-OV-3; assay: Growth inhibition of human SKOV3 cells assessed as cell growth at 10 '-6 M after 48 hrs by sulforhodamine B assay; format: functional; details: SK-OV-3, 48 h, read-out: Activity
[11] = system: MDA-MB-435; assay: Growth inhibition of human MDA-MB-435 cells assessed as cell growth at 10 '-5 M after 48 hrs by sulforhodamine B assay; format: functional; details: MDA-MB-435, 48 h, read-out: Activity
[12] = Growth inhibition of human NCI-ADR-RES cells assessed as cell growth at 10 '-6 M after 48 hrs by sulforhodamine B assay; format: functional; details: read-out: Activity
[13] = system: MDA-MB-435; assay: Growth inhibition of human MDA-MB-435 cells assessed as growth inhibition at 10 uM after 48 hrs by sulforhodamine B assay; format: functional, cell-based
[14] = system: SK-OV-3; assay: Growth inhibition of human SKOV3 cells assessed as cell growth at 10 '-8 M after 48 hrs by sulforhodamine B assay; format: functional; details: SK-OV-3, 48 h, read-out: Activity
[15] = Growth inhibition of human EKVX cells assessed as cell growth at 10 '-5 M after 48 hrs by sulforhodamine B assay; format: functional; details: read-out: Activity
[16] = system: KM12; assay: Growth inhibition of human KM12 cells assessed as cell growth at 10 '-8 M after 48 hrs by sulforhodamine B assay; format: functional; details: KM12, 48 h, read-out: Activity
[17] = system: SF-295; assay: Growth inhibition of human SF295 cells assessed as cell growth at 10 uM after 48 hrs by sulforhodamine B assay; format: functional; details: SF-295, 48 h, read-out: Activity
[18] = system: NCI-H522; assay: Growth inhibition of human NCI-H522 cells assessed as cell growth at 10 '-8 M after 48 hrs by sulforhodamine B assay; format: functional; details: NCI-H522, 48 h, read-out: Activity
[19] = system: U-251; assay: Growth inhibition of human U251 cells assessed as cell growth at 10 '-5 M after 48 hrs by sulforhodamine B assay; format: functional; details: U-251, 48 h, read-out: Activity
[20] = system: M14; assay: Growth inhibition of human M14 cells assessed as cell growth at 10 '-6 M after 48 hrs by sulforhodamine B assay; format: functional; details: M14, 48 h, read-out: Activity
[21] = system: UACC-257; assay: Growth inhibition of human UACC257 cells assessed as growth inhibition at 10 uM after 48 hrs by sulforhodamine B assay; format: functional; details: UACC-257, 48 h, read-out: GI
[22] = system: SK-OV-3; assay: Growth inhibition of human SKOV3 cells assessed as cell growth at 10 '-5 M after 48 hrs by sulforhodamine B assay; format: functional; details: SK-OV-3, 48 h, read-out: Activity
[23] = system: RPMI-8226; assay: Growth inhibition of human RPMI8226 cells assessed as cell growth at 10 '-7 M after 48 hrs by sulforhodamine B assay; format: functional; details: RPMI-8226, 48 h, read-out: Activity
[24] = system: 786-0; assay: Growth inhibition of human 786-0 cells assessed as cell growth at 10 '-7 M after 48 hrs by sulforhodamine B assay; format: functional; details: 786-0, 48 h, read-out: Activity
Method in brief: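 Percent growth at each of the five concentrations of the 48 h continuous-exposure NCI SRB screen. Drug stocks were in DMSO at 400× the top final concentration and diluted in medium with gentamicin. Growth was calculated as [(Ti-Tz)/(C-Tz)]×100 when Ti ≥ Tz, or [(Ti-Tz)/Tz]×100 when Ti < Tz. Tz plates were fixed at drug addition; untreated wells served as control. Absorbance was read at 515 nm.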

[25] = system: SNB-19; assay: Growth inhibition of human SNB19 cells assessed as cell growth at 10 '-5 M after 48 hrs by sulforhodamine B assay; format: functional; details: SNB-19, 48 h, read-out: Activity
[26] = Growth inhibition of human EKVX cells assessed as cell growth at 10 '-7 M after 48 hrs by sulforhodamine B assay; format: functional; details: read-out: Activity
[27] = system: UACC-257; assay: Growth inhibition of human UACC257 cells assessed as cell growth at 10 '-8 M after 48 hrs by sulforhodamine B assay; format: functional; details: UACC-257, 48 h, read-out: Activity
[28] = system: MCF7; assay: Growth inhibition of human MCF7 cells assessed as cell growth at 10 '-5 M after 48 hrs by sulforhodamine B assay; format: functional; details: MCF7, 48 h, read-out: Activity
[29] = system: RPMI-8226; assay: Growth inhibition of human RPMI8226 cells assessed as cell growth at 10 '-6 M after 48 hrs by sulforhodamine B assay; format: functional; details: RPMI-8226, 48 h, read-out: Activity
[30] = system: HOP-62; assay: Growth inhibition of human HOP62 cells after 48 hrs by sulforhodamine B assay; format: functional; details: HOP-62, 48 h; method in brief: as §1
[31] = system: UACC-257; assay: Growth inhibition of human UACC257 cells assessed as cell growth at 10 '-6 M after 48 hrs by sulforhodamine B assay; format: functional; details: UACC-257, 48 h, read-out: Activity
[32] = system: SF-268; assay: Growth inhibition of human SF268 cells assessed as growth inhibition at 10 uM after 48 hrs by sulforhodamine B assay; format: functional; details: SF-268, 48 h, read-out: GI
[33] = system: KM12; assay: Growth inhibition of human KM12 cells assessed as growth inhibition at 10 uM after 48 hrs by sulforhodamine B assay; format: functional; details: KM12, 48 h, read-out: GI
[34] = read-out: LD50 (the source's name)

In the case of `Cc1cc(=O)oc2cc(OCCn3c(C)nn(-c4ccc(Cl)cc4)c3=O)ccc12`, the growth at 10 µM [1] is reported as 18%, the growth at 100 µM [2] is reported as 12% and the growth at 1 µM [3] is reported as 61%. It also gave a GI50 [4] of 3200 nM, a TGI [4] greater than 1000 nM and a CC50 [4, 34] greater than 1000 nM. For the same compound, the GI50 [5] was 1360 nM, the TGI [5] was greater than 1000 nM and the CC50 [5, 34] was greater than 1000 nM. It also gave a growth at 0.1 µM [6] of 83%, an inhibition of growth at 10 µM [7] of 84.2% and a growth at 1 µM [8] of 97%. For the same compound, the growth at 0.1 µM [9] was 102%, the growth at 1 µM [10] was 88% and the growth at 10 µM [11] was -27%. For the same compound, the growth at 1 µM [12] was 61%, the “growth inhibition (GI)” value [13] was “Active” and the growth at 0.01 µM [14] was 111%. It also gave a growth at 10 µM [15] of 63%, a growth at 0.01 µM [16] of 104% and a growth at 10 µM [17] of 14%. For the same compound, the growth at 0.01 µM [18] was 100%, the growth at 10 µM [19] was 27% and the growth at 1 µM [20] was 67%. For the same compound, the inhibition of growth at 10 µM [21] was 77.5%, the growth at 10 µM [22] was 16% and the growth at 0.1 µM [23] was 97%. It also gave a growth at 0.1 µM [24] of 104%, a growth at 10 µM [25] of 39% and a growth at 0.1 µM [26] of 90%. The growth at 0.01 µM [27] was 95%, the growth at 10 µM [28] was 14% and the growth at 1 µM [29] was 95%. The GI50 [30] was 3050 nM, the TGI [30] was 3290 nM and the CC50 [30, 34] was greater than 1000 nM. For the same compound, the growth at 1 µM [31] was 96%, the inhibition of growth at 10 µM [32] was 49.7% and the inhibition of growth at 10 µM [33] was 68.6%.
